Measurements taken from article PMC8592089 (SLAS discovery : advancing life sciences R & D, 2020).
Entries after “also recorded” stand apart in the source; their conditions may differ. Read-outs that look alike come from different tables or passages of the source.

Columns and labels:
[1] = target: T1, PABPN1 (Homo sapiens, UniProt Q86U42); test: AlphaScreen specificity counterscreen against PABPN1; assay type: binding; details: AlphaScreen IC50 MSUT2 compared with PABPN1, in words
T1 sequence (Q86U42 1-306): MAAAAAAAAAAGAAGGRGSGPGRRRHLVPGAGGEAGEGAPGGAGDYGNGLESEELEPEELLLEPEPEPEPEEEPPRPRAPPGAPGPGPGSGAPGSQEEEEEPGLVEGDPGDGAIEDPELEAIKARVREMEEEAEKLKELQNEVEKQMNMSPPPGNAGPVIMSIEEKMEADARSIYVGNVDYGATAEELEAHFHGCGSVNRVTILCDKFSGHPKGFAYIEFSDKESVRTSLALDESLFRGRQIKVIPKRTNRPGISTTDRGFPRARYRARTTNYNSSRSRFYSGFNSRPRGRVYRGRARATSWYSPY
Summary of the method: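 GST-tagged PABPN1 and MSUT2 zinc-finger construct were expressed in E. coli BL21(DE3) and purified on glutathione-sepharose. AlphaScreen was run in AlphaLISA universal buffer plus 100 mM NaCl with donor beads (10 μg/mL), 250 nM biotinylated poly(A) RNA and 250 nM GST-MSUT2. Compound was pin-added, incubated 30 min at RT in the dark, then acceptor beads were added for 60 min. IC50 was from a four-parameter fit, N=3.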

[2] = target: MSUT2; test: Fluorescence polarization orthogonal assay, FAM-poly; assay type: binding
Summary of the method: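 GST-MSUT2 zinc finger (E. coli BL21(DE3), glutathione-purified) at 125 nM was mixed with 10 nM FAM-poly(A) RNA in PBS, and compound was added. Incubation was 20 min at room temperature, protected from light. Read at ex 485/20, em 528/20; buffer-only background was subtracted and polarization calculated as (F∥−F⊥)/(F∥+F⊥). A parallel run included DTT. N=3 without DTT, N=2 with DTT.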

[3] = system: HEK-293 cells; test: Cytotoxicity screen, CellTiter-Glo cell viability; assay type: cell-based, human; details: HEK cell model, in words
[4] = target: MSUT2; details: read-out: Kd of MSUT2 for poly(A); cited from earlier work
[5] = target: T2, PABPN1 (UniProt Q86U42 1-306); test: competition
T2 sequence: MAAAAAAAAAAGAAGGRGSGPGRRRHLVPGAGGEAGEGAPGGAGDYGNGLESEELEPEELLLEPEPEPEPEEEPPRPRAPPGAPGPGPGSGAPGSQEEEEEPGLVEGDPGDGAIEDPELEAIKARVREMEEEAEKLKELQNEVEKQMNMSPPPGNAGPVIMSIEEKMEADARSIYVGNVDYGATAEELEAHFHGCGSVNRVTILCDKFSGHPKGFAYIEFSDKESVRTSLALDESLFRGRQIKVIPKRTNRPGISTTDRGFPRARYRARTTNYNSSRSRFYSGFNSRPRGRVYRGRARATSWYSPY

[6] = target: T3, MSUT2 ZF (zinc finger domain) (UniProt Q6PJT7 595-719); test: competition
T3 sequence: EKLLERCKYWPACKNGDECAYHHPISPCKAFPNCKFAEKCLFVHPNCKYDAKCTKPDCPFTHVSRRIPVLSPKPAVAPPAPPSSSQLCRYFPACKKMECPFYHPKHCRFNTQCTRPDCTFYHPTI

[7] = read-out: IC50 (FP = FP assay), without DTT, 125 nM MSUT2, 10 nM FAM-RNA
[8] = read-out: IC50 (FP+DTT = FP in the presence of reducing agent DTT), with DTT

Molecule | Specificity for MSUT2 versus PABPN1 [1] | IC50 [2, 7] | IC50 [2, 8] | Effect on cell viability (toxicity) [3] | further results
O=C(O)C1=CC(=C(c2ccc(O)c(C(=O)O)c2)c2ccc(O)c(C(=O)O)c2)C=CC1=O [Aurin tricarboxylic acid, aurin tricarboxylic acid] | nonspecifically inhibited MSUT2 | 7110 nM | 7190 nM | relatively high toxicity at high concentrations | –
O=c1c2ccccc2[se]n1-c1ccccc1 [ebselen] | – | – | – | – | Inhibitory effect in FP assay in the presence of DTT ([2]; with reducing agent DTT): abolished the inhibitory effect
O=C1C(Cl)=C(Cl)C(=O)c2c(O)ccc(O)c21 [2,3-Dichloro-5,8-dihydroxynapthoquinone, 2,3-dichloro-5,8-dihydroxynapthoquinone] | low specificity for MSUT2 | 1320 nM | 1560 nM | – | –
O=S(=O)(O)c1cc(N=C=S)ccc1C=Cc1ccc(N=C=S)cc1S(=O)(=O)O [DIDS, 4,4′-diisothiocyanostilbene-2,2′-sulfonic acid] | low specificity for MSUT2; also recorded: twofold reduction in potency against PABPN1 | 6320 nM | 6020 nM | relatively nontoxic at all doses tested | –
poly(A) | – | – | – | – | Kd [4]: 60 ± 15 nM
AAAAAAAAAAAAAAA (ssRNA) [unlabeled poly(A) 15-mer] | – | – | – | – | IC50 [5]: 803 nM; IC50 [6]: 198 nM
